The test system of one data set is OATP2B1. The conditions noted are these: cited from earlier work.
Data set [1] has as its system OATP1B1. The conditions noted are these: following a single 600 mg dose; cited from earlier work.
Data set [2] deals with OATP1B3. The conditions noted are these: following a single 600 mg dose; cited from earlier work.
The conditions of data set [3]: cited from earlier work.
The conditions of data set [4]: ref Idorsia Pharmaceuticals, data on file; cited from earlier work.
The nature of data set [5]: Safety and tolerability evaluation of study treatments in healthy subjects. The data set is classed as in vivo, human. The conditions noted are these: for Number of AEs reported: 14 subjects. In a few lines:
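Randomized, double-blind, two-period crossover in healthy adults with a 7–10 day washout. Each period gave 100 mL saline or 600 mg OATP inhibitor i.v. over 30 min, with bags and lines covered. This was followed by 4 mg test compound s.c. in the thigh under fasting. Monitoring throughout covered AEs, serious AEs, physical exam, vital signs, 12-lead ECG, body weight, clinical chemistry, hematology and coagulation.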

For data set [6] the following is noted: cited from earlier work. This is another data set of the same source.
The test system of another data set is MRP2. The conditions noted are these: in vitro; ref Idorsia Pharmaceuticals, data on file; cited from earlier work.
Data set [7] deals with OATP1B3. The conditions noted are these: in vitro; ref Idorsia Pharmaceuticals, data on file; cited from earlier work.
The conditions of data set [8]: cited from earlier work. The source holds these as a separate data set.
Data set [9] deals with OATP1B1. The conditions noted are these: in vitro; ref Idorsia Pharmaceuticals, data on file; cited from earlier work.
Data set [10] is classed as in vivo, human. In a few lines: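 Same crossover dosing (saline or 600 mg inhibitor i.v. over 30 min, then 4 mg s.c. fasting). Plasma was sampled from 5 min to 36 h post-dose and stored at −25°C. Quantification used validated LC-MS/MS (LLOQ 1.00 ng/mL; linear 1.00–2,000 ng/mL). Noncompartmental analysis: AUC0–t by linear trapezoidal rule; AUC0–∞ adds Ct/λz; CL/F = Dose/AUC0–∞. Treatment effect given as geometric mean ratios with 90% CI.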

The subject of a further data set is platelet inhibition. The conditions noted are these: single s.c. doses of 8 and 16 mg, postdose; cited from earlier work.
Setting [11] is: 600 mg rifampin i.v. before 4 mg selatogrel s.c.
The mark [12] stands for this setting: Treatment A: placebo + 4 mg selatogrel s.c., n = 13.
Setting [13] is: Treatment B: 600 mg rifampin i.v. + 4 mg selatogrel s.c., n = 13.
Where [14] appears, read: treatment B (rifampin) / A (placebo), n = 13.

Where “and” joins values, the source holds several entries; their conditions need not be identical. Equal entries are not always repeated. Where two headings read alike, the source gives them in different places.

With `CO[C@H]1/C=C/O[C@@]2(C)Oc3c(C)c(O)c4c(O)c(c(/C=N/N5CCN(C)CC5)c(O)c4c3C2=O)NC(=O)/C(C)=C\C=C\[C@H](C)[C@H](O)[C@@H](C)[C@@H](O)[C@@H](C)[C@H](OC(C)=O)[C@@H]1C` [rifampin], the “Inhibition of OATP2B1” value in the data set on OATP2B1 was “not a potent inhibitor”. In the data set with OATP1B1 [1], the “Inhibition of OATP1B1” value is on record as “potent inhibitor”. Moreover, in the data set on OATP1B3 [2], the “Inhibition of OATP1B3” value was “potent inhibitor”.

Turning to `CCCCOC(=O)N1CCN(C(=O)[C@H](CP(=O)(O)O)NC(=O)c2cc(N3CC[C@H](OC)C3)nc(-c3ccccc3)n2)CC1` [selatogrel, 4‐((R)‐2‐{[6‐((S)‐3‐Methoxypyrrolidin‐1‐yl)‐2‐phenylpyrimidine‐4‐carbonyl]amino}‐ 3‐phosphonopropionyl)piperazine‐1‐carboxylic Acid Butyl Ester], in data set [3] (dose range 1–32 mg), the Exposure dose proportionality result is on record as “dose‐proportional exposure”; the “Safety and tolerability in single-ascending dose study” value is “safe and well‐tolerated”. In addition, in data set [3] (s.c.), the “Time of absorption after s.c. administration” value is 30 to 45 min and the elimination half-life is 2 to 9 h. Moreover, the transcellular permeability in data set [4] is on record as 0.2 10^−6 cm/seconds. In data set [5] (both treatment periods), the “Intensity of AEs” value is reported as “mild” and the “Serious adverse events or AEs leading to discontinuation” value is given as “No serious adverse events or AEs leading to study discontinuation”. Besides, the “Overall safety and tolerability” value in data set [5] (selatogrel 4 mg s.c. after rifampin or matching placebo) was “safe and well‐tolerated”. In addition, in [5] (selatogrel 4 mg s.c. with 600 mg rifampin i.v. (treatment B)), the “Number of AEs reported” value was 17. The “Number of AEs reported” value in data set [5] (selatogrel 4 mg s.c. with placebo (treatment A)) is 8. In addition, in data set [5] (treatment period A (placebo + selatogrel)), the “Number of AEs considered related to study treatment” value is reported as 1. Further, the Route of elimination entry in [6] is listed as “mainly eliminated unchanged via the biliary route”. In the data set on MRP2, the “Substrate of MRP2” value is recorded as “substrate”. The “Substrate of OATP1B3” value in the data set on OATP1B3 [7] is “substrate”. The Plasma protein binding result in data set [8] is listed as “highly bound to plasma proteins”. Besides, in the data set on OATP1B1 [9], the “Substrate of OATP1B1” value is “substrate”. Besides, in [10] (setting [11]), the “Decrease of CL/F with rifampin” value is listed as ~ 30%; the “Decrease of Vd/F with rifampin” value was ~ 30%; the “Increase of AUC0–t with rifampin compared with placebo” value is reported as 44%; the “Increase of AUC0–∞ with rifampin compared with placebo” value was 43% and ~40%. In addition, the “Increase of Cmax with rifampin compared with placebo” value in data set [10] (setting [11]) is 19% and ~ 20%. In [10] (setting [12]), the “AUC0–t, geometric mean” value stood at 273.7 ng·h/mL; the “AUC0–∞, geometric mean” value came to 279.8 ng·h/mL; the “CL/F, geometric mean” value is 14.3 L/h. Also, in [10] (setting [13]), the “AUC0–t, geometric mean” value was 392.6 ng·h/mL; the “AUC0–∞, geometric mean” value came out at 398.7 ng·h/mL; the “CL/F, geometric mean” value worked out at 10.0 L/h. Also, in data set [10] (setting [14]), the “AUC0–t, geometric mean ratio B/A” value was found to be 1.44; the “AUC0–∞, geometric mean ratio B/A” value is 1.43; the “CL/F, geometric mean ratio B/A” value is 0.70; the “Cmax, geometric mean ratio B/A” value is recorded as 1.19. Further, in data set [10] (setting [14]), the “Vd/F, geometric mean ratio B/A” value is 0.68 and the “t 1/2, geometric mean ratio B/A” value stood at 0.97. The “Time to reversal of pharmacodynamic effect” value in the data set on platelet inhibition is not above 24 h.
